# Assay results from ChEMBL document CHEMBL2157962, “A fluorous and click approach for screening potential PET probes: Evaluation of potential hypoxia biomarkers” (Bioorg Med Chem, 2012).
# Legend:
# MCF7 [1] = assay: Drug uptake in human MCF7 cells at 0.5 to 1.0 MBq/mL after 1 hr in normoxic condition by gamma counting; type: ADME, cell-based; details: mcf7, 1 h
# Summary of the method: (§1)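 MCF-7 cells in RPMI 1640 with 10% FBS were seeded at 100,000 cells/well and grown 24 h, then held 4 h normoxic (5% CO2) or hypoxic (5% CO2/95% N2 chamber, 37 °C). ¹⁸F-labeled tracer (0.5–1.0 MBq/mL in PBS) was added for 1 h at 37 °C. Cells were washed twice with PBS, lysed in 1 M NaOH, and gamma counted. Uptake is expressed as % of added activity; 6 replicates.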
# MCF7 [2] = assay: Drug uptake in human MCF7 cells at 0.5 to 1.0 MBq/mL after 1 hr measured 60 mins post wash out in hypoxic condition by gamma counting; type: ADME, cell-based; details: mcf7, 1 h
# Summary of the method: (§2)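 MCF-7 cells were preconditioned 4 h normoxic or hypoxic (5% CO2/95% N2), then given ¹⁸F tracer (0.5–1.0 MBq/mL) for 1 h at 37 °C. Radioactive medium was replaced with fresh RPMI 1640 (10% FBS) for a further 1 h under the same oxygen condition. Cells were then PBS-washed, lysed in 1 M NaOH and gamma counted. Retained activity is given as % of added.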
# MCF7 [3] = assay: Drug uptake in human MCF7 cells at 0.5 to 1.0 MBq/mL after 1 hr measured 60 mins post wash out in normoxic condition by gamma counting; type: ADME, cell-based; details: mcf7, 1 h; summary of the method: as §2
# MCF7 [4] = assay: Drug uptake in human MCF7 cells at 0.5 to 1.0 MBq/mL after 1 hr in hypoxic condition by gamma counting; type: ADME, cell-based; details: mcf7, 1 h; summary of the method: as §1
# [5] = 1-Octanol-phosphate buffer partition coefficient, log P of the compound at pH 7.4 after 30 mins by shake-flask method; type: physicochemical
# Summary of the method: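 Shake-flask: about 0.01–0.1 mg/mL compound shaken in 1-octanol and 50 mM phosphate buffer (pH 7.4) for 30 min at room temperature. Equal amounts of each phase quantified by HPLC UV absorbance (C18, isocratic ethanol:water). Triplicate, mean ± SD.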
# [6] = Drug metabolism of the compound assessed as reduction rate assessed per unit of enzyme in anoxic conditions in presence of bovine milk xanthine oxidase; type: physicochemical; details: cattle
# Summary of the method: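 Xanthine oxidase in PBS (0.118 unit) added to 0.29 mM xanthine (reducing substrate) plus 0.12 mM nitroaromatic (oxidizing substrate) in 50 mM PBS pH 7.5 at 37 °C. Solutions argon-degassed 20 min; sealed cuvette. Rate taken from initial absorbance loss at λmax (>325 nm) or at the 249 nm isosbestic point, converted to nmol/min via extinction coefficients. Triplicate, mean ± SD.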
# MCF7 [7] = assay: Drug uptake in human MCF7 cells at 30 MBq/umol after 1 hr in hypoxic condition by gamma counting; type: ADME, cell-based; details: mcf7, 1 h
# Summary of the method: (§3)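 MCF-7 cells were grown in RPMI 1640 with 10% FBS and 1% P/S, seeded at 100,000 cells/well, and cultured 24 h at 37 °C in 5% CO2. They were then kept 4 h in a sealed chamber flushed with 5% CO2/95% N2 (10 L/min, 15 min). ¹⁸F-tracer (0.5–1.0 MBq/mL in PBS) was added for 1 h at 37 °C under hypoxia. Cells were PBS-washed twice, lysed in 1 M NaOH, and gamma-counted; uptake is % of added activity, n=6.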
# MCF7 [8] = assay: Drug uptake in human MCF7 cells at 30 GBq/umol after 1 hr in hypoxic condition by gamma counting; type: ADME, cell-based; details: mcf7, 1 h; summary of the method: as §3
# MCF7 [9] = assay: Drug uptake in human MCF7 cells at 0.3 MBq/umol after 1 hr in hypoxic condition by gamma counting; type: ADME, cell-based; details: mcf7, 1 h; summary of the method: as §3
SMILES,Drug uptake (MCF7 [1]),Drug uptake (MCF7 [4]),logD at 0.5 h [5],Drug metabolism [6] [nmol/min/U],also measured
O=[N+]([O-])c1cnc(NCc2cn(CC[18F])nn2)s1,Active,Active,,,Drug uptake (MCF7 [2]): Active; Drug uptake (MCF7 [3]): Active
O=[N+]([O-])c1ncccc1NCc1cn(CC[18F])nn1,Active,Active,,,
O=[N+]([O-])c1ccnn1Cc1cn(CC[18F])nn1,,Not Active,,,
O=[N+]([O-])c1nccn1Cc1cn(CC[18F])nn1,Active,Active,,,
O=[N+]([O-])c1cnc(NCc2cn(CCF)nn2)s1,,,0.79,277,
O=[N+]([O-])c1ncccc1NCc1cn(CCF)nn1,,,0.04,58,
O=[N+]([O-])c1ccnn1Cc1cn(CCF)nn1,,,0.03,20,
O=[N+]([O-])c1nccn1Cc1cn(CCF)nn1,,,-0.41,36,
O=[N+]([O-])c1nccn1CC(O)CF (stereo unspecified) [FLUOROMISONIDAZOLE],,,,37,
O=[N+]([O-])c1nccn1CC(O)C[18F] (stereo unspecified) [[18F]FLUOROMISONIDAZOLE],,,,,Drug uptake (MCF7 [7]): 3.2%; Drug uptake (MCF7 [8]): 3.9%; Drug uptake (MCF7 [9]): 1.1%
